Values after ≈ are worked out from the molar mass of the structure shown. *1 amine or outer side, *2 acyl side, *3 side chain or, on linkers, in order; H or OH if unused. Where a SMILES comes first, the peptide text is derived from it. Bridges are numbered along the chain shown (N, C = ends). [ ]: non-standard residue; d: D form. The star is where a group is joined. hTyr(3S-OH,4S-OH,3'-OSO3H) = N[C@H](C(=O)O)[C@H](O)[C@@H](O)c1ccc(O)c(OS(=O)(=O)O)c1; Orn(4R-OH,5R-OH) = O=C([C@H](C[C@@H](O)[C@@H](O)N[*:3])N[*:1])[*:2]; Pro(3S-OH,4S-Me) = C[C@H]1CN[C@H](C(=O)O)[C@H]1O; X1 = CCCCCOc1ccc(-c2cc(-c3ccc(C(=O)*)cc3)no2)cc1; Gln(3R-OH) = NC(=O)C[C@@H](O)[C@H](N)C(=O)O; Hyp = O=C(O)[C@@H]1C[C@@H](O)CN1
Assays:
Nakaseomyces glabratus [1] = assay: Antifungal activity against Candida glabrata isolate 5592 infected in ICR/Swiss neutropenic mouse assessed as dose required for 1-log kill after 24 hrs; format: functional
Summary of the method: (§1)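 Neutropenic mice (cyclophosphamide sc 150 mg/kg day −4, 100 mg/kg day −1 and +2) infected iv by tail vein 2 h before therapy. Micafungin given ip every 24 h for 4 days at six fourfold-spaced dose levels, 0.078–80 mg/kg/24 h, 3 mice per group. Kidney CFU read at 96 h. Hill-model fit; dose giving 1 log10 below start-of-therapy burden.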

Nakaseomyces glabratus [2] = assay: Antifungal activity against Candida glabrata isolate 5376 infected in ICR/Swiss neutropenic mouse assessed as dose required for 1-log kill after 24 hrs; format: functional; summary of the method: as §1
[3] = Ratio of AUC in ICR/Swiss neutropenic mouse at static dose of 9.25 mg/kg, ip after 24 hrs to MIC for Candida glabrata isolate 37661; format: functional; details: route intraperitoneal
[4] = Ratio of AUC in ICR/Swiss neutropenic mouse at static dose of 2.18 mg/kg, ip after 24 hrs to MIC for Candida glabrata isolate 34341; format: functional; details: route intraperitoneal
[5] = Ratio of AUC in ICR/Swiss neutropenic mouse at static dose of 0.06 mg/kg, ip after 24 hrs to MIC for Candida glabrata isolate 32930; format: functional; details: route intraperitoneal
[6] = Ratio of AUC in ICR/Swiss neutropenic mouse at static dose of 0.90 mg/kg, ip after 24 hrs to MIC for Candida glabrata isolate 5376; format: functional; details: dose 0.9 mg/kg; route intraperitoneal
[7] = Ratio of fAUC in ICR/Swiss neutropenic mouse at static dose of 2.84 mg/kg, ip after 24 hrs to MIC for Candida albicans isolate 98-210; format: functional; details: route intraperitoneal
[8] = Ratio of fAUC in ICR/Swiss neutropenic mouse at static dose of 9.25 mg/kg, ip after 24 hrs to MIC for Candida glabrata isolate 37661; format: functional; details: route intraperitoneal
[9] = Ratio of fAUC in ICR/Swiss neutropenic mouse at static dose of 3.76 mg/kg, ip after 24 hrs to MIC for Candida glabrata isolate 570; format: functional; details: route intraperitoneal
[10] = Ratio of fAUC in ICR/Swiss neutropenic mouse at static dose of 3.88 mg/kg, ip after 24 hrs to MIC for Candida glabrata isolate 33616; format: functional; details: route intraperitoneal
[11] = Ratio of AUC in ICR/Swiss neutropenic mouse at 1-Log kill dose of 4.60 mg/kg, ip after 24 hrs to MIC for Candida albicans isolate 98-17; format: functional; details: dose 4.6 mg/kg; route intraperitoneal
[12] = Ratio of AUC in ICR/Swiss neutropenic mouse at 1-Log kill dose of 10.4 mg/kg, ip after 24 hrs to MIC for Candida albicans isolate 98-210; format: functional; details: route intraperitoneal
[13] = Ratio of AUC in ICR/Swiss neutropenic mouse at 1-Log kill dose of 3.77 mg/kg, ip after 24 hrs to MIC for Candida glabrata isolate 35315; format: functional; details: route intraperitoneal
[14] = Ratio of AUC in ICR/Swiss neutropenic mouse at 1-Log kill dose of 1.40 mg/kg, ip after 24 hrs to MIC for Candida glabrata isolate 33609; format: functional; details: dose 1.4 mg/kg; route intraperitoneal
[15] = Ratio of fAUC in ICR/Swiss neutropenic mouse at 1-Log kill dose of 4.60 mg/kg, ip after 24 hrs to MIC for Candida albicans isolate 98-17; format: functional; details: dose 4.6 mg/kg; route intraperitoneal
[16] = Ratio of fAUC in ICR/Swiss neutropenic mouse at 1-Log kill dose of 2.36 mg/kg, ip after 24 hrs to MIC for Candida albicans isolate 580; format: functional; details: route intraperitoneal
[17] = Ratio of fAUC in ICR/Swiss neutropenic mouse at 1-Log kill dose of 1.69 mg/kg, ip after 24 hrs to MIC for Candida glabrata isolate 32930; format: functional; details: route intraperitoneal
[18] = Ratio of fAUC in ICR/Swiss neutropenic mouse at 1-Log kill dose of 1.40 mg/kg, ip after 24 hrs to MIC for Candida glabrata isolate 33609; format: functional; details: dose 1.4 mg/kg; route intraperitoneal
[19] = Ratio of fAUC in ICR/Swiss neutropenic mouse at 1-Log kill dose of 2.0 mg/kg, ip after 24 hrs to MIC for Candida glabrata isolate 5376; format: functional; details: route intraperitoneal
Candida albicans [20] = assay: Antifungal activity against Candida albicans isolate 580 by CLSI method; format: functional
Summary of the method: (§2)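 Broth microdilution MIC per CLSI M27-A2. Two endpoints were read against the drug-free control well: partial inhibition (M1, CLSI recommended) and complete inhibition (M2). Tests were run in duplicate on four separate occasions, and the value is the mean.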

Nakaseomyces glabratus [21] = assay: Antifungal activity against Candida glabrata isolate 33609 by CLSI method; format: functional; summary of the method: as §2
[22] = Half life in Candida infected ICR/Swiss neutropenic mouse at 20 mg/kg, ip; format: ADME, organism-based; parameters: dose 20 mg/kg, route intraperitoneal; details: in vivo
Summary of the method: (§3)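 Single intraperitoneal micafungin doses (80, 20, 5 mg/kg in 0.2 ml, 0.15 M NaCl) given to infected neutropenic mice. Serum was taken from 3 mice per time point at 1, 2, 4, 6, 8, 12, 24 and 48 h. Drug was measured by microbiologic assay with C. albicans K1 (LLOQ 0.12 μg/ml). Noncompartmental analysis; half-life by nonlinear least squares; AUC by trapezoidal rule.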

[23] = Cmax in Candida infected ICR/Swiss neutropenic mouse at 5 mg/kg, ip; format: ADME, organism-based; parameters: dose 5 mg/kg, route intraperitoneal; details: in vivo; summary of the method: as §3
[24] = Half life in Candida infected ICR/Swiss neutropenic mouse at 5 mg/kg, ip; format: ADME, organism-based; parameters: dose 5 mg/kg, route intraperitoneal; details: in vivo; summary of the method: as §3
Candida albicans [25] = assay: Fungistatic activity against Candida albicans isolate 98-210 infected in ICR/Swiss neutropenic mouse after 24 hrs; format: functional
Summary of the method: (§4)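 Neutropenic female ICR/Swiss mice received cyclophosphamide sc at 150 mg/kg on day −4, 100 mg/kg on day −1 and 100 mg/kg on day +2. Mice were infected iv via the tail vein, and ip micafungin in 0.15 M NaCl started 2 h later. Six dose levels from 0.078 to 80 mg/kg/24 h were given q24h for 4 days, 3 mice per dose. Kidney CFU were counted at 96 h. The static dose was derived from a sigmoid Emax (Hill) fit.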

Nakaseomyces glabratus [26] = assay: Fungistatic activity against Candida glabrata isolate 37661 infected in ICR/Swiss neutropenic mouse after 24 hrs; format: functional; summary of the method: as §4
Nakaseomyces glabratus [27] = assay: Fungistatic activity against Candida glabrata isolate 34341 infected in ICR/Swiss neutropenic mouse after 24 hrs; format: functional; summary of the method: as §4
Nakaseomyces glabratus [28] = assay: Fungistatic activity against Candida glabrata isolate 5592 infected in ICR/Swiss neutropenic mouse after 24 hrs; format: functional; summary of the method: as §4
Nakaseomyces glabratus [29] = assay: Fungistatic activity against Candida glabrata isolate 570 infected in ICR/Swiss neutropenic mouse after 24 hrs; format: functional; summary of the method: as §4
Nakaseomyces glabratus [30] = assay: Fungistatic activity against Candida glabrata isolate 33616 infected in ICR/Swiss neutropenic mouse after 24 hrs; format: functional; summary of the method: as §4
Candida albicans [31] = assay: Antifungal activity against Candida albicans isolate 98-17 infected in ICR/Swiss neutropenic mouse assessed as dose required for 1-log kill after 24 hrs; format: functional; summary of the method: as §1
Candida albicans [32] = assay: Antifungal activity against Candida albicans isolate 580 infected in ICR/Swiss neutropenic mouse assessed as dose required for 1-log kill after 24 hrs; format: functional; summary of the method: as §1
Candida albicans [33] = assay: Antifungal activity against Candida albicans isolate K1 infected in ICR/Swiss neutropenic mouse assessed as dose required for 1-log kill after 24 hrs; format: functional; summary of the method: as §1
Nakaseomyces glabratus [34] = assay: Antifungal activity against Candida glabrata isolate 37661 infected in ICR/Swiss neutropenic mouse assessed as dose required for 1-log kill after 24 hrs; format: functional; summary of the method: as §1

Compound `CCCCCOc1ccc(-c2cc(-c3ccc(C(=O)N[C@H]4C[C@@H](O)[C@@H](O)NC(=O)[C@@H]5[C@@H](O)[C@@H](C)CN5C(=O)[C@H]([C@H](O)CC(N)=O)NC(=O)[C@H]([C@H](O)[C@@H](O)c5ccc(O)c(OS(=O)(=O)O)c5)NC(=O)[C@@H]5C[C@@H](O)CN5C(=O)[C@H]([C@@H](C)O)NC4=O)cc3)no2)cc1` [MICAFUNGIN] (X1-[Orn(4R-OH,5R-OH)]T[Hyp][hTyr(3S-OH,4S-OH,3'-OSO3H)][Gln(3R-OH)][Pro(3S-OH,4S-Me)]; lactam 1-C) has an Activity (Nakaseomyces glabratus [1]) of 5.46 mg/kg, an Activity (Nakaseomyces glabratus [2]) of 2 mg/kg and a RatioAUC/MIC [3] of 984. For the same compound, the RatioAUC/MIC [4] was 1003, the RatioAUC/MIC [5] was 236 and the RatioAUC/MIC [6] was 3571. It also gave a fAUC/MIC [7] of 13, a fAUC/MIC [8] of 2.5 and a fAUC/MIC [9] of 17.3. For the same compound, the fAUC/MIC [10] was 1.1, the RatioAUC/MIC [11] was 4233 and the RatioAUC/MIC [12] was 18400. The RatioAUC/MIC [13] was 1733, the RatioAUC/MIC [14] was 2600 and the fAUC/MIC [15] was 10.6. For the same compound, the fAUC/MIC [16] was 4.21, the fAUC/MIC [17] was 7.8 and the fAUC/MIC [18] was 6.5. The fAUC/MIC [19] was 19.7, the MIC (Candida albicans [20]) was 0.016 µg/mL (≈ 0.0126 µM) and the MIC50 (Candida albicans [20]) was 0.008 µg/mL (≈ 0.0063 µM). The MIC (Nakaseomyces glabratus [21]) was 0.016 µg/mL (≈ 0.0126 µM), the MIC50 (Nakaseomyces glabratus [21]) was 0.016 µg/mL (≈ 0.0126 µM) and the half-life [22] was 13 h. For the same compound, the Cmax [23] was 7000 ng/mL, the half-life [24] was 7.5 h and the Activity (Candida albicans [25]) was 2.84 mg/kg. It also gave an Activity (Nakaseomyces glabratus [26]) of 9.25 mg/kg, an Activity (Nakaseomyces glabratus [27]) of 2.18 mg/kg and an Activity (Nakaseomyces glabratus [28]) of 1.8 mg/kg. For the same compound, the Activity (Nakaseomyces glabratus [29]) was 3.76 mg/kg, the Activity (Nakaseomyces glabratus [30]) was 3.88 mg/kg and the Activity (Candida albicans [31]) was 4.6 mg/kg. The Activity (Candida albicans [32]) was 2.36 mg/kg, the Activity (Candida albicans [33]) was 4.08 mg/kg and the Activity (Nakaseomyces glabratus [34]) was 20.6 mg/kg.
